This note sets out measurements from ChEMBL document CHEMBL4145447, “4-arylamidobenzyl substituted 5-bromomethylene-2(5H)-furanones for chronic bacterial infection” (Eur J Med Chem, 2018).

Broadly, the inhibition is the change of the read-out against control, counted positive when it falls.

Data set [1] concerns Mus musculus. As to the kind of experiment: Anti-inflammatory activity in LPS-induced sepsis shock mouse model assessed as survival rate at 20 mg/kg, iv pretreated daily for 5 days followed LPS treatment on day 5 at 1 hr post last dose and measured after 7 days relative to control. The class given is functional. The method, boiled down: (§1)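 Male SPF mice, randomly grouped, dosed i.v. with compound dissolved in DMSO and diluted in physiological saline; vehicle group given a similar volume. LPS was injected on day 5, 1 h after the last administration. Survival was recorded every 12 h for 7 days after LPS, with 11 animals per group per figure legend.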

The subject of data set [2] is RAW264.7. Nature of the data set: Anti-inflammatory activity in mouse RAW264.7 cells assessed as inhibition of LPS-induced IL-6 production by measuring […] level at 10 uM preincubated for 2 hrs followed by LPS stimulation and measured after 12 hrs by ELISA (reference value: 175.2 +/- 10.2 pg/ml). The class given is functional. (An ELISA detects its analyte on a solid surface through an enzyme-linked reagent.)

Data set [3] has as its system RAW264.7. As to the kind of experiment: Anti-inflammatory activity in mouse RAW264.7 cells assessed as inhibition of LPS-induced IL-6 production by measuring IL-6 level at 10 uM preincubated for 2 hrs followed by LPS stimulation and measured after 24 hrs by ELISA (reference value: 407.6 +/- 16.7 pg/ml).
Data set [4] deals with RAW264.7. As to the kind of experiment: Anti-inflammatory activity in mouse RAW264.7 cells assessed as inhibition of LPS-induced TNF-alpha production by measuring TNF-alpha level at 10 uM preincubated for 2 hrs followed by LPS stimulation and measured after 24 hrs by ELISA (reference value: 24216 +/- 498.7 pg/ml). The class given is functional.
Data set [5] is described as follows: Cytotoxicity against mouse RAW264.7 cells assessed as cell viability at 10 uM after 48 hrs by MTT assay relative to control. The class given is cell-based. To be noted: read-out: Activity. The gist of the method:
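MTT viability: RAW264.7 cells (4 × 10^4/well) in DMEM + 10% FBS exposed to compounds diluted in DMEM for 48 h. MTT 0.5 mg/mL added for 4 h in the dark, formazan dissolved in DMSO, read at 570 nm. Viability = treated/medium-only control × 100; three independent experiments.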
A general note: Tetrazolium assays rely on reduction of a dye to a coloured formazan, in cell work by metabolically active cells.

The target of data set [6] is T1, Anthranilate--CoA ligase (Pseudomonas aeruginosa (strain ATCC 15692 / DSM 22644 / CIP 104116 /JCM 14847 / LMG 12228 / 1C / PRS 101 / PAO1)) (UniProt Q9I4X3).
T1 sequence (whole entry): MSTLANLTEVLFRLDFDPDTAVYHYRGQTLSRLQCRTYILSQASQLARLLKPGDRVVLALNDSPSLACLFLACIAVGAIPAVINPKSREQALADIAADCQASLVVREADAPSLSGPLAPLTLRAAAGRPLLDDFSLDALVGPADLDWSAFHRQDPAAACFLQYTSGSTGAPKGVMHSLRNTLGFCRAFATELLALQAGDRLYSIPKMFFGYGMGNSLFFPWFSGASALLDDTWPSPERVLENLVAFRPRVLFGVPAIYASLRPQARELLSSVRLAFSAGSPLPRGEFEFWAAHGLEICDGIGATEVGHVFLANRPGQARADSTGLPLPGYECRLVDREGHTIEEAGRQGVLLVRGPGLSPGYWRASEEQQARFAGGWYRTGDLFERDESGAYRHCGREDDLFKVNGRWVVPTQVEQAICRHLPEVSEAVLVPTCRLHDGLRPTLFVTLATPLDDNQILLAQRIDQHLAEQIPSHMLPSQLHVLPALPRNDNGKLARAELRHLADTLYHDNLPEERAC
Nature of the data set: Inhibition of Pseudomonas aeruginosa PAO1 GFP-fused quorum sensing pqsA at 10 uM measured every 15 mins up to 12 hrs by GFP reporter gene assay relative to control. The gist of the method: (§2)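 GFP reporter strains of P. aeruginosa PAO1 (lasB-, rhlA- or pqsA-promoter fused to unstable gfp(ASV)) grown overnight in LB at 37 °C, 200 rpm, 18 h, then diluted 1:100. Culture mixed 1:1 with compound diluted in LB from 10 mM DMSO stock (0.1% DMSO final). Fluorescence (ex 485/em 528 nm) read every 15 min at 37 °C for ≥12 h.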

Data set [7] has as its system RAW264.7. As to the kind of experiment: Anti-inflammatory activity in mouse RAW264.7 cells assessed as inhibition of LPS-induced IL-6 production by measuring […] level at 10 uM preincubated for 2 hrs followed by LPS stimulation and measured after 6 hrs by ELISA (reference value: 94.6 +/- 5.9 pg/ml). The class given is functional.
The subject of data set [8] is RAW264.7. As to the kind of experiment: Anti-inflammatory activity in mouse RAW264.7 cells assessed as inhibition of LPS-induced NO production at 10 uM preincubated for 2 hrs followed by LPS stimulation and measured after 48 hrs by Griess method relative to control. The class given is functional. The method, boiled down: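 RAW264.7 cells seeded at 5 × 10^4/well and cultured 18 h, then given 10 µM compound plus LPS 100 ng/mL for 48 h at 37 °C. Supernatant mixed 1:1 with Griess reagent (1% sulfanilamide, 0.1% naphthylethylenediamine in 5% phosphoric acid) for 10 min; nitrite read at OD540.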
On the technique in general: The Griess reaction detects nitrite, a stable product of nitric oxide.

Data set [9] relates to RAW264.7. Nature of the data set: Anti-inflammatory activity in mouse RAW264.7 cells assessed as inhibition of LPS-induced TNF-alpha production by measuring TNF-alpha level at 10 uM preincubated for 2 hrs followed by LPS stimulation and measured after 12 hrs by ELISA (reference value: 21561.3 +/- 857 pg/ml). The class given is functional.
Data set [10] has as its system RAW264.7. Nature of the data set: Anti-inflammatory activity in mouse RAW264.7 cells assessed as inhibition of LPS-induced TNF-alpha production by measuring TNF-alpha level at 10 uM preincubated for 2 hrs followed by LPS stimulation and measured after 6 hrs by ELISA (reference value: 11922 +/- 628.4 pg/ml). The class given is functional.
Data set [11] relates to Mus musculus. As to the kind of experiment: Anti-inflammatory activity in LPS-induced sepsis shock mouse model assessed as survival rate at 1 mg/kg, iv pretreated daily for 5 days followed LPS treatment on day 5 at 1 hr post last dose and measured after 7 days relative to control. The class given is functional. The gist of the method:
as §1

Data set [12] has as its target Elastase (Pseudomonas aeruginosa (strain ATCC 15692 / PAO1 / 1C / PRS 101 / LMG12228)) (UniProt P14756). As to the kind of experiment: Inhibition of Pseudomonas aeruginosa PAO1 GFP-fused quorum sensing lasB at 10 uM measured every 15 mins up to 12 hrs by GFP reporter gene assay relative to control. The gist of the method: as §2
Data set [13] has as its system Pseudomonas aeruginosa PAO1. Nature of the data set: Inhibition of Pseudomonas aeruginosa PAO1 GFP-fused quorum sensing rhlA at 10 uM measured every 15 mins up to 12 hrs by GFP reporter gene assay relative to control. The method, boiled down: as §2

Sequence of Elastase (Pseudomonas aeruginosa (strain ATCC 15692 / PAO1 / 1C / PRS 101 / LMG12228)) (P14756 198-498 limits assumed): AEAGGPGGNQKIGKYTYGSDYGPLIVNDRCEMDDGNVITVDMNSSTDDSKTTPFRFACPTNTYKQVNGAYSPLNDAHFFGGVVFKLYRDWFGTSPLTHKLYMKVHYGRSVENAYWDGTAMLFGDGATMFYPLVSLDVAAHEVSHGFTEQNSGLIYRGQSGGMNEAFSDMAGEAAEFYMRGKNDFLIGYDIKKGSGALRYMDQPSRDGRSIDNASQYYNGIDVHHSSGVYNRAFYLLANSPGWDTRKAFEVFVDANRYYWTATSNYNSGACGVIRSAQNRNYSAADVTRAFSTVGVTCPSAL

Consider `CN(CCOc1ccc(CC2SC(=O)NC2=O)cc1)c1ccccn1` (stereo not drawn) [ROSIGLITAZONE], for which, in data set [1], the survival at 20 mg/kg amounted to 45.5%. The Activity was 140 pg/mL in data set [2]; 345.6 pg/mL in data set [3]; 22226 pg/mL in data set [4]; 64.8 pg/mL in [7]; 20616 pg/mL in data set [9]; 11311.3 pg/mL in data set [10]. In addition, the viability at 48 h, 10 µM in [5] was found to be 99%. Besides, the results for the inhibition in data set [6], in data set [12] and in data set [13] were 9.19%, 7.43% and 15.5%, respectively. Moreover, in [8], the inhibition at 10 µM stood at 16.6%. The survival at 1 mg/kg in [11] was determined as 36.5%.
